Source: PubChem (several laboratories)
TLR4-MyD88 BLA: inhibitors of human TLR4-MyD88 binding; hit rate 0.18% among 200,000; HeLa CL3-4 TLR4/MyD88 BLA complementation, FRET ratio; inhibition, % at 8.4 µM; in the data active = inhibition above about 25%;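 note: 0% = vehicle and 100% = reference inhibitor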
TLR9-MyD88 block: inhibitors of human TLR9-MyD88 binding. CHO BLA complementation TLR9-MyD88, CCF4 FRET ratio. hit rate 0.21% among 340,000. inhibition, % at 4.98 µM;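 active = inhibition above the mean over all tested compounds plus 3 SD, cut at about 21% in these data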;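 note: 0% = DMSO only wells and 100% = clavulanate BLA inhibitor control wells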
NOD2 RIPK2 PPI: blocks binding of human NOD2 to RIPK2; CHO BLA complementation NOD2-RIPK2, CCF4 ratio; hit rate 0.38% among 360,000; inhibition, % at 4.98 µM; in the data active = inhibition above about 21%;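 note: 0% = vehicle only and 100% = reference blocker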
UPR XBP1 act: activators of adaptive arm of unfolded protein response (XBP1); activation, % at 20 µM; hit rate 0.33% among 330,000; CHO-XBP1 luciferase reporter, IRE1-XBP1 UPR activation, luminescence; percent of tunicamycin response, DMSO as zero; AID 463104;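 active = versus positive control, 20 µM dose yields 30% or more activation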;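 note: 100% = tunicamycin at 10 µg/mL and 0% = DMSO only wells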
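Assay system: CHO-XBP1 luciferase reporter cells; Schedule: 6 h treatment, 37 °C; Detection: glow luminescence from Steady-Glo reagent; Benchmarks: high control tunicamycin 10 µg/mL final, low control DMSO vehicle only.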
CHOP inh: inhibitors of CHOP induction in ER stress response. CHO-K1 CHOP-promoter luciferase, tunicamycin-induced, 15-18 h. inhibition, % at 10 µM. hit rate 3.8% among 220,000. AID 2732;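 active = compounds that reduced the stress-induced luciferase reporter signal by more than about 70% of percent inhibition, limit read from the data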;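 note: 0% = tunicamycin plus vehicle and 100% = wells without tunicamycin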
UPR CHOP act: apoptotic UPR (CHOP) activation; CHO-CHOP luciferase reporter, luminescence; percent of tunicamycin response over DMSO baseline; activation, % at 10 µM; hit rate 0.34% among 330,000; AID 449763;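 active = at 10 µM dose, activation of 40% or more, normalized to positive control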;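 note: 100% = tunicamycin at 10 µg/mL and 0% = DMSO alone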
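Assay system: CHO cells with stable CHOP pathway luciferase reporter; Buffer or medium: F12 plus 10% serum; Times: 16-18 h cell attachment, then 6 h compound exposure, 37 °C; Signal: luciferase luminescence; Read-out basis: percent activation relative to tunicamycin control; Control set: tunicamycin high control, DMSO low control.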
CHOP inh conf: confirmation of CHOP induction inhibitors | inhibition, % at 10 µM | CHO-CHOP promoter luciferase reporter, tunicamycin-induced, luminescence | hit rate 45% among 2,100 | shares compounds with CHOP inh;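 active = mean of three repeat readings of reporter signal inhibition above a set limit, cut at about 70% in these data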;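 note: 0% = tunicamycin plus vehicle and 100% = wells lacking tunicamycin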
* = called active by the depositor; nt = not tested or not shown. This is one part of a sample in which hits are shown more often than they occur.

SMILES	TLR4-MyD88 BLA	TLR9-MyD88 block	NOD2 RIPK2 PPI	UPR XBP1 act	CHOP inh	UPR CHOP act	CHOP inh conf
CC(C)c1ccccc1NC(=O)Cn1c(/C=C/c2ccccc2)nc2ccccc21	nt	nt	nt	32.5*	99.3*	12.3	101.2*
O=c1[nH]sc2ccccc12	nt	8.3	3.1	nt	96.9*	nt	-63.3
O=C(COCC(=O)Nc1cccc(C(F)(F)F)c1)Nc1cccc(C(F)(F)F)c1	-1.6	-4.3	11.0	-0.7	103.0*	-2.3	115.9*
Cc1c(Cl)cccc1NC(=S)N(Cc1cccnc1)Cc1ccccc1Cl	0.3	-1.4	-1.1	0.1	40.8	-0.2	nt
COc1ccc2c3c(cccc13)C(=O)N(O)C2=O	1.2	-2.4	-0.9	nt	101.7*	nt	108.4*
COc1ccc(NS(=O)(=O)c2cc3c4c(c2)CCN4C(=O)CC3)cc1OC	nt	9.4	-2.6	-1.4	nt	1.7	nt
NCCCCNS(=O)(=O)c1cccc2c(Cl)cccc12	nt	nt	nt	nt	3.6	nt	nt
CC(C)COP(=O)(OCC(C)C)C(Nc1ccccc1)c1ccccc1 (centres undefined)	nt	5.8	6.9	-1.4	-1.3	0.5	nt
CC(C)c1nnc(N2C(=O)c3oc4ccccc4c(=O)c3C2c2ccco2)s1 (centres undefined)	-4.6	-13.1	-3.3	0.7	111.6*	0.3	110.0*
Cc1cccc(N2CCN(C3=NC(=O)/C(=C\c4cn[nH]c4-c4ccccc4)S3)CC2)c1	-2.6	-1.3	-8.7	3.8	102.0*	5.6	57.3
CC(C)n1c(=O)c2ccccc2n1Cc1cn(Cc2cccs2)nn1	nt	nt	-11.5	nt	nt	nt	nt
COc1ccc(CNC(=O)CCS(=O)(=O)c2ccc3c(c2)CC(C)N3C(=O)C2CC2)cc1 (centres undefined)	nt	9.8	-8.3	1.2	nt	-1.7	nt
CNc1nc(Oc2cccc(NC(C)=O)c2)c2sccc2n1	nt	nt	-3.7	nt	nt	nt	nt
CCc1nc(N2CCCCC2C(=O)O)c2oc3ccccc3c2n1 (centres undefined)	nt	3.1	-8.2	0.5	-10.7	-0.9	nt
CC(=O)Nc1cc(-c2cccc(F)c2)cn2c(-c3ccc(F)c(Cl)c3)cnc12	nt	nt	0.5	nt	nt	nt	nt
CC1(C)Oc2ccc3ccc(=O)oc3c2/C(=C/Nc2cccc(O)c2)C1=O	0.1	nt	-5.8	0.2	105.9*	0.5	1.0
Cc1ccc(-c2ccc(=O)n(Cc3ccc(F)cc3)n2)cc1	nt	-1.8	0.3	-1.0	nt	1.3	nt
Oc1ccc(F)cc1-c1cc(-c2ccc3c(c2)OCCO3)n[nH]1	2.6	1.5	0.4	1.3	98.9*	1.9	4.5
C[C@H]1CN([C@@H](C)CO)C(=O)c2cc(Br)cnc2O[C@@H]1CN(C)S(=O)(=O)c1ccccc1	nt	0.8	-6.8	nt	nt	nt	nt
CCCN1CCN(CCCNC(=O)CN2C(=O)COc3ccc(C(C)(C)C)cc32)CC1	nt	4.2	-11.4	nt	nt	nt	nt
O=c1[nH]c2cc3c(cc2cc1C(c1nnnn1C1CCCC1)N1CCCc2ccccc21)OCCO3 (centres undefined)	nt	-5.7	3.9	nt	nt	nt	nt
CC1CCC(n2c(=S)[nH]c3ccccc3c2=O)CC1 (centres undefined)	6.8	0.2	4.7	3.6	103.1*	2.7	104.2*
CC(C)=C1C2CCC1C(C(=O)Nc1sc(C)c(-c3ccc(C(C)C)cc3)c1C(N)=O)C2C(=O)O (centres undefined)	-7.1	1.7	-2.6	-6.5	103.1*	-0.3	99.9*
O=[N+]([O-])c1cc(-n2cnnn2)ccc1N1CCC(Cc2ccccc2)CC1	4.4	2.7	-5.2	1.5	103.5*	-0.3	39.3
CCCOC(=O)c1ccc(Oc2c(-c3ccc(OCC)cc3O)n[nH]c2C)cc1	2.2	-5.7	6.3	4.5	113.5*	1.8	118.5*
CCOC(=O)CN1C(c2ccc(O)cc2)Nc2ccc(Br)cc2C1c1ccccc1 (centres undefined)	-0.5	-2.0	-0.3	-0.9	107.7*	2.8	118.6*
Cc1nn(Cc2c(Cl)cccc2Cl)c(C)c1NC(=O)c1cc(C(C)C)on1	-9.5	2.2	7.0	-3.2	nt	0.5	95.5*
CCC(CC)C(=O)N1CC(=O)Nc2ccc(F)cc2C1c1ccccc1 (centres undefined)	nt	1.7	-3.8	-7.2	nt	1.8	nt
O=c1cc(CN2CCN(c3cccc(Cl)c3)CC2)c2cc(O)c(-c3ccccc3)cc2o1	-14.7	-0.7	-4.2	-0.5	56.2	7.6	nt
